# Measurements from different studies.
# Protocols differ between the studies behind these lines.
# EGFR: Epidermal growth factor receptor (EGFR, Homo sapiens, UniProt P00533)
# EGFR L858R/T790M: Epidermal growth factor receptor (EGFR, Homo sapiens, UniProt P00533, L858R/T790M)
SMILES,target,effect on,action,method,concentration,quantity,value
c1cnn2ncc(-c3ccnc(N4CCC45COC5)n3)c2c1,"Epidermal growth factor receptor (EGFR, Homo sapiens, UniProt P00533, L858R)",binding,,,1 µM,remaining binding,84%
COc1cc(-c2cc(-c3ccc(N4CCNCC4)cc3)cnc2N)cc(OC)c1OC,"Epidermal growth factor receptor (EGFR, Homo sapiens, UniProt P00533, L861Q)",enzyme activity,inhibitor,,1 µM,inhibition,33%
Cc1ccc(C(=O)Nc2ccc(CN3CCN(C)CC3)c(C(F)(F)F)c2)cc1C#Cc1cnc2cccnn12,"Epidermal growth factor receptor (EGFR, Homo sapiens, UniProt P00533, del746-750)",cell-free assay,,,23.5 nM,remaining signal,64%
CCN(CC)CCNC(=O)c1c(C)[nH]c(/C=C2\C(=O)Nc3ccc(Cl)cc32)c1C,EGFR,cell-free assay,,,0.5 µM,remaining signal,97%
O=C(NCCCN1CCOCC1)c1ccc(Nc2ncc(Cl)c(-c3ccc(Cl)s3)n2)cc1,EGFR L858R/T790M,binding,,competition with immobilised ligand,1 µM,remaining binding,55%
C=CC(=O)Nc1cc(Nc2nc(N3CCc4sccc4C3)c3cccnc3n2)c(OC)cc1N1CCOCC1,EGFR L858R/T790M,enzyme activity,inhibitor,ELISA,0.1 µM,inhibition,23.5%
O=C1CCc2cc(Nc3cc(OC4CCOCC4)c([N+](=O)[O-])cc3Cl)ccc2N1,EGFR L858R/T790M,cell-free assay,,competition with immobilised ligand,1 µM,remaining binding,76%
c1nc2c(Nc3ccc4c(c3)OCCO4)nc(Nc3ccc4c(c3)OCCO4)nc2[nH]1,EGFR,enzyme activity,inhibitor,,10 µM,activity vs control,3.5%
Cc1c(NC(=O)c2cc(C(N)=O)nc3cc(F)ccc23)c(C(F)(F)F)nn1Cc1ccc(C#N)cc1,"Epidermal growth factor receptor (EGFR, Homo sapiens, UniProt P00533, del752-759)",cell-free assay,,competition with immobilised ligand,1 µM,remaining binding,79%
N[C@H]1CCN(c2nccc(-c3cnn4ncccc34)n2)C1,"Epidermal growth factor receptor (EGFR, Homo sapiens, UniProt P00533, T790M)",binding,,,1 µM,remaining binding,79%
O=C(NCc1ncc(C(F)(F)F)cc1Cl)c1ccc2c(c1)C1(CCS(=O)(=O)CC1)[C@@H](C1CC1)N2S(=O)(=O)c1ccc(F)cc1,"Epidermal growth factor receptor (EGFR, Homo sapiens, UniProt P00533, del747-750/T751S)",cell-free assay,,competition with immobilised ligand,1 µM,remaining binding,79%
COc1cc2ncnc(Nc3ccc(Oc4ccccc4)c(C)c3C)c2cc1OC,EGFR,enzyme activity,inhibitor,,1 µM,inhibition,91%
C[C@H](NC(=O)c1cnc2n1[C@](C)(Cc1ccc(C#N)cc1)C(=O)N2c1cc(Cl)c(F)c(Cl)c1)C(=O)NC1(c2ccccn2)CC1,EGFR L858R/T790M,cell-free assay,,competition with immobilised ligand,1 µM,remaining binding,82%
Cc1ccc(C(=O)NCc2ccsc2)cc1C#Cc1cn(C(C)C)c2ncnc(N)c12,EGFR,enzyme activity,inhibitor,,1 µM,activity vs control,86%
CN(c1nccc(-c2cnn3ncccc23)n1)C1CC1,EGFR,binding,,,1 µM,remaining binding,100%
O=c1nc(-c2ccccn2)sc2ccccc12,"Epidermal growth factor receptor (EGFR, Homo sapiens, UniProt P00533, G719C)",cell-free assay,,competition with immobilised ligand,1 µM,remaining binding,77%
CC/C(=N\NC(=O)NCc1cccc(O)c1)c1ccc(O)c(C)c1O,EGFR,enzyme activity,inhibitor,,0.1 µM,inhibition,4.5%
CN(C)C(=O)Cn1cc(-c2nc(C3(c4ccc(-c5cnc(N)nc5)cc4)CC3)no2)cn1,"Epidermal growth factor receptor (EGFR, Homo sapiens, UniProt P00533, A750P/del747-749)",cell-free assay,,competition with immobilised ligand,1 µM,remaining binding,80%
CC(C)[C@@H]1NC(=O)[C@H](CCCNC(=N)N)NC(=O)[C@H](Cc2ccc(O)cc2)NC(=O)[C@H](C(C)C)NC(=O)[C@H](C(C)C)NC(=O)[C@H](CCCNC(=N)N)NC(=O)[C@H](CC(=O)O)NC(=O)[C@H](CC(=O)O)NC(=O)CCNC(=O)[C@H](Cc2ccc(O)cc2)NC(=O)[C@H](Cc2ccc(O)cc2)NC(=O)[C@H](Cc2ccccc2)NC(=O)[C@@H](Cc2ccc(O)cc2)NC(=O)CSC[C@@H](C(=O)NCC(N)=O)NC(=O)[C@H](C)NC1=O,EGFR,binding,,SPR,,kon,192000 M⁻¹ s⁻¹
